In brackets after ≈: the same amount, converted by molar mass. Activity calls are given as the source filed them. No cut-off for these calls is given here.
What was measured:
Staphylococcus aureus [1] = test: Antibacterial activity against methicillin-susceptible Staphylococcus aureus 60/05 isolates after 18 hrs; assay type: functional
In short: (§1)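 Agar-dilution MIC on Mueller–Hinton II agar per CLSI guidelines. Aqueous test solutions were added to liquid agar to give two dilution series across 6.25–400 µg/mL. Solidified plates were spot-inoculated with 2 µL aliquots to a final inoculum of 10^4 […]. […] Strains were standard S. aureus strains or hospital patient isolates typed MSSA/MRSA.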

Staphylococcus aureus [2] = test: Antibacterial activity against Staphylococcus aureus ATCC 25923 after 18 hrs; assay type: functional; conditions: ATCC 25923, 18 h; in short: as §1
Staphylococcus aureus [3] = test: Antibacterial activity against methicillin-susceptible Staphylococcus aureus 40/05 isolates after 18 hrs; assay type: functional; in short: as §1
Staphylococcus aureus [4] = test: Antibacterial activity against methicillin-resistant Staphylococcus aureus 48/05 isolates after 18 hrs; assay type: functional; in short: as §1
Bacillus subtilis [5] = test: microbe, parasite or virus in culture; conditions: ATCC 6633, read-out: IZ
Staphylococcus aureus [6] = test: Antibacterial activity against methicillin-resistant Staphylococcus aureus 54/05 isolates after 18 hrs; assay type: functional; in short: as §1
Staphylococcus aureus [7] = test: Antibacterial activity against methicillin-resistant Staphylococcus aureus 55/05 isolates after 18 hrs; assay type: functional; in short: as §1
Staphylococcus aureus [8] = test: Antibacterial activity against methicillin-susceptible Staphylococcus aureus 3/04 isolates after 18 hrs; assay type: functional; in short: as §1
Staphylococcus aureus [9] = test: Antibacterial activity against methicillin-resistant Staphylococcus aureus 79/05 isolates after 18 hrs; assay type: functional; in short: as §1
Staphylococcus aureus [10] = test: Antibacterial activity against methicillin-susceptible Staphylococcus aureus 4/04 isolates after 18 hrs; assay type: functional; in short: as §1
Staphylococcus aureus [11] = test: Antibacterial activity against methicillin-susceptible Staphylococcus aureus 7/04 isolates after 18 hrs; assay type: functional; in short: as §1
Staphylococcus aureus [12] = test: Antibacterial activity against Staphylococcus aureus ATCC 29213 after 18 hrs; assay type: functional; conditions: ATCC 29213, 18 h; in short: as §1
Staphylococcus aureus [13] = test: Antibacterial activity against methicillin-susceptible Staphylococcus aureus 6/04 isolates after 18 hrs; assay type: functional; in short: as §1
Staphylococcus aureus [14] = test: Antibacterial activity against methicillin-resistant Staphylococcus aureus 83/05 isolates after 18 hrs; assay type: functional; in short: as §1
Escherichia coli [15] = test: microbe, parasite or virus in culture; conditions: ATCC 25922, read-out: IZ
Staphylococcus aureus [16] = test: Antibacterial activity against Staphylococcus aureus NCTC 4163 after 18 hrs; assay type: functional; conditions: NCTC 4163, 18 h; in short: as §1
Staphylococcus aureus [17] = test: Antibacterial activity against methicillin-resistant Staphylococcus aureus 1/04 isolates after 18 hrs; assay type: functional; in short: as §1
Staphylococcus aureus [18] = test: Antibacterial activity against methicillin-susceptible Staphylococcus aureus 14/04 isolates after 18 hrs; assay type: functional; in short: as §1
Pseudomonas aeruginosa [19] = test: microbe, parasite or virus in culture; conditions: NCTC 6749, read-out: IZ
Enterococcus hirae [20] = test: Antibacterial activity against Enterococcus hirae ATCC 10541 at 5 ug/disk after 24 to 48 hrs by disc-diffusion method; assay type: functional, organism-based
Pseudomonas aeruginosa [21] = test: microbe, parasite or virus in culture; conditions: ATCC 15442, read-out: IZ
Staphylococcus aureus [22] = test: Antibacterial activity against methicillin-susceptible Staphylococcus aureus 2/04 isolates after 18 hrs; assay type: functional; in short: as §1
Staphylococcus aureus [23] = test: Antibacterial activity against methicillin-resistant Staphylococcus aureus 91/06 isolates after 18 hrs; assay type: functional; in short: as §1
[24] = tested on: Bordetella bronchiseptica; test: microbe, parasite or virus in culture; conditions: ATCC 4617, read-out: IZ
Candida albicans [25] = test: Antimicrobial activity against Candida albicans ATCC 10231 at 5 ug/disk after 24 to 48 hrs by disc-diffusion method; assay type: functional, organism-based
Staphylococcus aureus [26] = test: Antibacterial activity against methicillin-resistant Staphylococcus aureus 46/05 isolates after 18 hrs; assay type: functional; in short: as §1
Staphylococcus aureus [27] = test: Antibacterial activity against methicillin-susceptible Staphylococcus aureus 49/05 isolates after 18 hrs; assay type: functional; in short: as §1
Staphylococcus aureus [28] = test: Antibacterial activity against methicillin-susceptible Staphylococcus aureus 42/05 isolates after 18 hrs; assay type: functional; in short: as §1
Staphylococcus aureus [29] = test: Antibacterial activity against methicillin-susceptible Staphylococcus aureus 28/04 isolates after 18 hrs; assay type: functional; in short: as §1
Staphylococcus aureus [30] = test: Antibacterial activity against methicillin-resistant Staphylococcus aureus 53/05 isolates after 18 hrs; assay type: functional; in short: as §1
Staphylococcus aureus [31] = test: Antibacterial activity against methicillin-susceptible Staphylococcus aureus 72/05 isolates after 18 hrs; assay type: functional; in short: as §1
Staphylococcus aureus [32] = test: Antibacterial activity against methicillin-resistant Staphylococcus aureus 92/06 isolates after 18 hrs; assay type: functional; in short: as §1
Staphylococcus aureus [33] = test: microbe, parasite or virus in culture; conditions: NCTC 4163, read-out: IZ
Staphylococcus aureus [34] = test: Antibacterial activity against methicillin-resistant Staphylococcus aureus 29/04 isolates after 18 hrs; assay type: functional; in short: as §1
Staphylococcus aureus [35] = test: Antibacterial activity against methicillin-resistant Staphylococcus aureus 47/05 isolates after 18 hrs; assay type: functional; in short: as §1
Staphylococcus aureus [36] = test: Antibacterial activity against methicillin-susceptible Staphylococcus aureus 98/06 isolates after 18 hrs; assay type: functional; in short: as §1
Staphylococcus aureus [37] = test: Antibacterial activity against methicillin-susceptible Staphylococcus aureus 102/06 isolates after 18 hrs; assay type: functional; in short: as §1
Staphylococcus aureus [38] = test: Antibacterial activity against methicillin-resistant Staphylococcus aureus 19/04 isolates after 18 hrs; assay type: functional; in short: as §1
Staphylococcus aureus [39] = test: Antibacterial activity against methicillin-resistant Staphylococcus aureus 56/05 isolates after 18 hrs; assay type: functional; in short: as §1
Escherichia coli [40] = test: microbe, parasite or virus in culture; conditions: ATCC 10538, read-out: IZ
Staphylococcus aureus [41] = test: microbe, parasite or virus in culture; conditions: ATCC 29213, read-out: IZ
Staphylococcus aureus [42] = test: microbe, parasite or virus in culture; conditions: ATCC 6538P, read-out: IZ
Staphylococcus aureus [43] = test: microbe, parasite or virus in culture; conditions: ATCC 25923, read-out: IZ
Staphylococcus aureus [44] = test: Antibacterial activity against Staphylococcus aureus ATCC 6538P after 18 hrs; assay type: functional; in short: as §1
Staphylococcus aureus [45] = test: Antibacterial activity against methicillin-susceptible Staphylococcus aureus 69/05 isolates after 18 hrs; assay type: functional; in short: as §1
Staphylococcus aureus [46] = test: Antibacterial activity against methicillin-susceptible Staphylococcus aureus 65/05 isolates after 18 hrs; assay type: functional; in short: as §1
Staphylococcus aureus [47] = test: Antibacterial activity against methicillin-susceptible Staphylococcus aureus 101/06 isolates after 18 hrs; assay type: functional; in short: as §1
Staphylococcus aureus [48] = test: Antibacterial activity against methicillin-resistant Staphylococcus aureus 93/06 isolates after 18 hrs; assay type: functional; in short: as §1
Staphylococcus aureus [49] = test: Antibacterial activity against methicillin-susceptible Staphylococcus aureus 38/05 isolates after 18 hrs; assay type: functional; in short: as §1
Staphylococcus aureus [50] = test: Antibacterial activity against Staphylococcus aureus ATCC 29213 at 10 ug/disk after 24 to 48 hrs by disc-diffusion method; assay type: functional, organism-based
Escherichia coli [51] = test: Antibacterial activity against Escherichia coli ATCC […] at 10 ug/disk after 24 to 48 hrs by disc-diffusion method; assay type: functional, organism-based
[52] = tested on: Bordetella bronchiseptica; test: Antibacterial activity against Bordetella bronchiseptica ATCC 4617 at 10 ug/disk after 24 to 48 hrs by disc-diffusion method; assay type: functional, organism-based
Staphylococcus aureus [53] = test: Antibacterial activity against Staphylococcus aureus ATCC 6538P at 10 ug/disk after 24 to 48 hrs by disc-diffusion method
Pseudomonas aeruginosa [54] = test: Antibacterial activity against Pseudomonas aeruginosa ATCC […] at 10 ug/disk after 24 to 48 hrs by disc-diffusion method; assay type: functional, organism-based
Staphylococcus aureus [55] = test: Antibacterial activity against Staphylococcus aureus ATCC 25923 at 10 ug/disk after 24 to 48 hrs by disc-diffusion method
Escherichia coli [56] = test: Antibacterial activity against Escherichia coli ATCC […] at 10 ug/disk after 24 to 48 hrs by disc-diffusion method; assay type: functional, organism-based
Enterococcus hirae [57] = test: Antibacterial activity against Enterococcus hirae ATCC 10541 at 10 ug/disk after 24 to 48 hrs by disc-diffusion method
Pseudomonas aeruginosa [58] = test: Antibacterial activity against Pseudomonas aeruginosa NCTC 6749 at 10 ug/disk after 24 to 48 hrs by disc-diffusion method; assay type: functional, organism-based
Staphylococcus aureus [59] = test: Antibacterial activity against Staphylococcus aureus NCTC 4163 at 10 ug/disk after 24 to 48 hrs by disc-diffusion method; assay type: functional, organism-based
Candida albicans [60] = test: microbe, parasite or virus in culture; conditions: ATCC 10231, read-out: IZ
Bacillus subtilis [61] = test: Antibacterial activity against Bacillus subtilis ATCC 6633 at 10 ug/disk after 24 to 48 hrs by disc-diffusion method; assay type: functional, organism-based

Compound: O=C(O)c1cn(C2CC2)c2cc(N3CCNCC3)c(F)cc2c1=O [CIPROFLOXACIN]
- MIC (Staphylococcus aureus [1]): 0.5 µg/mL (≈ 1.51 µM)
- MIC (Staphylococcus aureus [2]): 0.5 µg/mL (≈ 1.51 µM)
- MIC (Staphylococcus aureus [3]): 0.5 µg/mL (≈ 1.51 µM)
- MIC (Staphylococcus aureus [4]): 128 µg/mL (≈ 386 µM)
- zone of inhibition at 5 µg/disc (Bacillus subtilis [5]): 40 mm
- MIC (Staphylococcus aureus [6]): 128 µg/mL (≈ 386 µM)
- MIC (Staphylococcus aureus [7]): 128 µg/mL (≈ 386 µM)
- MIC (Staphylococcus aureus [8]): 0.25 µg/mL (≈ 0.754 µM)
- MIC (Staphylococcus aureus [9]): 128 µg/mL (≈ 386 µM)
- MIC (Staphylococcus aureus [10]): 0.25 µg/mL (≈ 0.754 µM)
- MIC (Staphylococcus aureus [11]): 2 µg/mL (≈ 6.04 µM)
- MIC (Staphylococcus aureus [12]): 0.5 µg/mL (≈ 1.51 µM)
- MIC (Staphylococcus aureus [13]): 0.25 µg/mL (≈ 0.754 µM)
- MIC (Staphylococcus aureus [14]): 32 µg/mL (≈ 96.6 µM)
- zone of inhibition at 5 µg/disc (Escherichia coli [15]): 35 mm
- MIC (Staphylococcus aureus [16]): 0.5 µg/mL (≈ 1.51 µM)
- MIC (Staphylococcus aureus [17]): 64 µg/mL (≈ 193 µM)
- MIC (Staphylococcus aureus [18]): 1 µg/mL (≈ 3.02 µM)
- zone of inhibition at 5 µg/disc (Pseudomonas aeruginosa [19]): 26 mm
- Activity (Enterococcus hirae [20]): inactive
- zone of inhibition at 5 µg/disc (Pseudomonas aeruginosa [21]): 26 mm
- MIC (Staphylococcus aureus [22]): > 4 µg/mL
- MIC (Staphylococcus aureus [23]): > 128 µg/mL
- zone of inhibition at 5 µg/disc [24]: 31 mm
- Activity (Candida albicans [25]): inactive
- MIC (Staphylococcus aureus [26]): 64 µg/mL (≈ 193 µM)
- MIC (Staphylococcus aureus [27]): 0.25 µg/mL (≈ 0.754 µM)
- MIC (Staphylococcus aureus [28]): 2 µg/mL (≈ 6.04 µM)
- MIC (Staphylococcus aureus [29]): 1 µg/mL (≈ 3.02 µM)
- MIC (Staphylococcus aureus [30]): 128 µg/mL (≈ 386 µM)
- MIC (Staphylococcus aureus [31]): 0.25 µg/mL (≈ 0.754 µM)
- MIC (Staphylococcus aureus [32]): 8 µg/mL (≈ 24.1 µM)
- zone of inhibition at 5 µg/disc (Staphylococcus aureus [33]): 26 mm
- MIC (Staphylococcus aureus [34]): 64 µg/mL (≈ 193 µM)
- MIC (Staphylococcus aureus [35]): 128 µg/mL (≈ 386 µM)
- MIC (Staphylococcus aureus [36]): 0.25 µg/mL (≈ 0.754 µM)
- MIC (Staphylococcus aureus [37]): 0.5 µg/mL (≈ 1.51 µM)
- MIC (Staphylococcus aureus [38]): 64 µg/mL (≈ 193 µM)
- MIC (Staphylococcus aureus [39]): 32 µg/mL (≈ 96.6 µM)
- zone of inhibition at 5 µg/disc (Escherichia coli [40]): 34 mm
- zone of inhibition at 5 µg/disc (Staphylococcus aureus [41]): 22 mm
- zone of inhibition at 5 µg/disc (Staphylococcus aureus [42]): 28 mm
- zone of inhibition at 5 µg/disc (Staphylococcus aureus [43]): 26 mm
- MIC (Staphylococcus aureus [44]): 0.5 µg/mL (≈ 1.51 µM)
- MIC (Staphylococcus aureus [45]): 2 µg/mL (≈ 6.04 µM)
- MIC (Staphylococcus aureus [46]): 0.5 µg/mL (≈ 1.51 µM)
- MIC (Staphylococcus aureus [47]): 0.25 µg/mL (≈ 0.754 µM)
- MIC (Staphylococcus aureus [48]): 128 µg/mL (≈ 386 µM)
- MIC (Staphylococcus aureus [49]): 0.25 µg/mL (≈ 0.754 µM)

Compound: Clc1ccc(COC(Cn2ccnc2)c2ccc(Cl)cc2Cl)c(Cl)c1 (stereo unspecified) [MICONAZOLE]
- Activity (Staphylococcus aureus [50]): inactive
- Activity (Escherichia coli [51]): inactive
- Activity [52]: inactive
- Activity (Staphylococcus aureus [53]): inactive
- Activity (Pseudomonas aeruginosa [54]): inactive
- Activity (Staphylococcus aureus [55]): inactive
- Activity (Escherichia coli [56]): inactive
- Activity (Enterococcus hirae [57]): inactive
- Activity (Pseudomonas aeruginosa [58]): inactive
- Activity (Staphylococcus aureus [59]): inactive
- zone of inhibition at 10 µg/disc (Candida albicans [60]): 20 mm
- Activity (Bacillus subtilis [61]): inactive

— ChEMBL document CHEMBL1141663, “Synthesis and antibacterial activity of bis-[2-hydroxy-3-(1,7,8,9,10-pentamethyl-3,5-dioxo-4-aza-tricyclo[5.2.1.0(2,6)]dec-8-en-4-yloxy)-propyl]-dimethyl-ammonium chloride” (2008)
